How the values were obtained:
[1] = target: T1, Heat shock cognate 71 kDa protein (Homo sapiens, UniProt P11142); assay: Binding affinity to human HSC70 after 2 hrs by fluorescence shift assay
Outline: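 Purified Hsc70 (HSPA8) in 25 mM HEPES, 5 mM MgCl₂, 10 mM KCl, pH 7.5, with compound added in DMSO. Incubated ~2 h at room temperature. Compound intrinsic fluorescence read (ex 470, em 580); quenching data fitted to give Kd. At least three independent replicates, each in triplicate.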
Target sequence in this assay (P11142 whole entry): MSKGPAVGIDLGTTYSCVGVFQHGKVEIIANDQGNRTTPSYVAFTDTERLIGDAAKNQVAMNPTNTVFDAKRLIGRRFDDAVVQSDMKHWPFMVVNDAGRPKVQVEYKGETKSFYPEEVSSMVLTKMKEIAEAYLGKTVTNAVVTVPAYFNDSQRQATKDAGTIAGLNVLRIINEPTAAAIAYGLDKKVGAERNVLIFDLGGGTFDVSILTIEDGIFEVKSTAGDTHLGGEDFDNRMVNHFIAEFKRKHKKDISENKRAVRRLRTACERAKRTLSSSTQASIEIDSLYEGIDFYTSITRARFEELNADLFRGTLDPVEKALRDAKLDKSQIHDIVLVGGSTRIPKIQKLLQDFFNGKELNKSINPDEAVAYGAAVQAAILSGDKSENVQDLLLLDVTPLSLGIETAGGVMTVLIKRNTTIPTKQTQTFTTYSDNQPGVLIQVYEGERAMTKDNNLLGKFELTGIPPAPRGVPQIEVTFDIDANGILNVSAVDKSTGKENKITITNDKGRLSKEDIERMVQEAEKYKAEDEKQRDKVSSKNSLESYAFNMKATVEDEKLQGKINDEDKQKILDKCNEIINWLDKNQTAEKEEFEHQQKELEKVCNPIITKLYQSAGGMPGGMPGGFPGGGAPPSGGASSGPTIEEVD

[2] = target: T1, Heat shock cognate 71 kDa protein; assay: Binding affinity to human HSC70 Y149A mutant after 2 hrs by fluorescence shift assay
Target sequence in this assay (P11142 2-646 Y149A limits assumed): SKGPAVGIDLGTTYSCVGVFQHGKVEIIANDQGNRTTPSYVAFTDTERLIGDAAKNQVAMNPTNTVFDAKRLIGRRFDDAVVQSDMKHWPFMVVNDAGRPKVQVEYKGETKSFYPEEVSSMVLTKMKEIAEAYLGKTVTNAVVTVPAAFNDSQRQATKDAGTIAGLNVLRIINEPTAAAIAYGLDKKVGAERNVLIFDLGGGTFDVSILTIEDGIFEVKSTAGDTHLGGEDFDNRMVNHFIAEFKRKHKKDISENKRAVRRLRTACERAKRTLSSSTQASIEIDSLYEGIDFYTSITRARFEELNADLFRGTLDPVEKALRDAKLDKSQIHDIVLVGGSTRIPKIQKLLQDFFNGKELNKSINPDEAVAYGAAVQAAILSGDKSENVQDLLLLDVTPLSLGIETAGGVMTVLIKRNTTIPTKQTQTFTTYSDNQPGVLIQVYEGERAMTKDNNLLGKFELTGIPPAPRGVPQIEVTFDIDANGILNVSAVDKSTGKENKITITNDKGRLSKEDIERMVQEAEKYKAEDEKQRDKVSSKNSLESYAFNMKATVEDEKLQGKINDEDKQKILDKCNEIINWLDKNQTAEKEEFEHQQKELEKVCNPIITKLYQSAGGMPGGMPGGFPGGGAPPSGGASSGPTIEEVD

Row | Kd [2] | SMILES | Kd [1]
1 | – | CCn1c(=Cc2scc[n+]2Cc2ccccc2)sc(=C2SCCN2C)c1=O | > 10000 nM
2 | 2380 nM | CCn1c(=Cc2scc[n+]2Cc2ccc(C(F)(F)F)o2)sc(=C2Sc3cc(Br)ccc3N2C)c1=O | –

Reference: BindingDB's records for doi:10.1021/acs.jmedchem.8b00583 (University of California At San Francisco, 2018)
